# ChEMBL document CHEMBL4257576, “4-Iminooxazolidin-2-one as a Bioisostere of the Cyanohydrin Moiety: Inhibitors of Enterovirus 71 3C Protease” (J Med Chem, 2018)
# Calls of active or inactive are those of the source. No cut-off for these calls is given here.
# Experiments:
# [1] = Cytotoxicity in human RD cells assessed as reduction in cell viability incubated for 24 hrs by WST1 assay; format: cell-based
# Method in brief: (§1)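 Values (EC50, CC50) are the average of three independent experiments, with SEM (n = 3).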
# Genome polyprotein = Genome polyprotein (Enterovirus A71, UniProt A0A1D8D5K2); assay: Inhibition of EV71 3C protease expressed in Escherichia coli BL21(DE3) using NMA-IEALFQGPPK(DNP)FR as substrate preincubated for 0.5 hrs followed by substrate addition by fluorescence assay
# Chain of Genome polyprotein (A0A1D8D5K2 whole entry): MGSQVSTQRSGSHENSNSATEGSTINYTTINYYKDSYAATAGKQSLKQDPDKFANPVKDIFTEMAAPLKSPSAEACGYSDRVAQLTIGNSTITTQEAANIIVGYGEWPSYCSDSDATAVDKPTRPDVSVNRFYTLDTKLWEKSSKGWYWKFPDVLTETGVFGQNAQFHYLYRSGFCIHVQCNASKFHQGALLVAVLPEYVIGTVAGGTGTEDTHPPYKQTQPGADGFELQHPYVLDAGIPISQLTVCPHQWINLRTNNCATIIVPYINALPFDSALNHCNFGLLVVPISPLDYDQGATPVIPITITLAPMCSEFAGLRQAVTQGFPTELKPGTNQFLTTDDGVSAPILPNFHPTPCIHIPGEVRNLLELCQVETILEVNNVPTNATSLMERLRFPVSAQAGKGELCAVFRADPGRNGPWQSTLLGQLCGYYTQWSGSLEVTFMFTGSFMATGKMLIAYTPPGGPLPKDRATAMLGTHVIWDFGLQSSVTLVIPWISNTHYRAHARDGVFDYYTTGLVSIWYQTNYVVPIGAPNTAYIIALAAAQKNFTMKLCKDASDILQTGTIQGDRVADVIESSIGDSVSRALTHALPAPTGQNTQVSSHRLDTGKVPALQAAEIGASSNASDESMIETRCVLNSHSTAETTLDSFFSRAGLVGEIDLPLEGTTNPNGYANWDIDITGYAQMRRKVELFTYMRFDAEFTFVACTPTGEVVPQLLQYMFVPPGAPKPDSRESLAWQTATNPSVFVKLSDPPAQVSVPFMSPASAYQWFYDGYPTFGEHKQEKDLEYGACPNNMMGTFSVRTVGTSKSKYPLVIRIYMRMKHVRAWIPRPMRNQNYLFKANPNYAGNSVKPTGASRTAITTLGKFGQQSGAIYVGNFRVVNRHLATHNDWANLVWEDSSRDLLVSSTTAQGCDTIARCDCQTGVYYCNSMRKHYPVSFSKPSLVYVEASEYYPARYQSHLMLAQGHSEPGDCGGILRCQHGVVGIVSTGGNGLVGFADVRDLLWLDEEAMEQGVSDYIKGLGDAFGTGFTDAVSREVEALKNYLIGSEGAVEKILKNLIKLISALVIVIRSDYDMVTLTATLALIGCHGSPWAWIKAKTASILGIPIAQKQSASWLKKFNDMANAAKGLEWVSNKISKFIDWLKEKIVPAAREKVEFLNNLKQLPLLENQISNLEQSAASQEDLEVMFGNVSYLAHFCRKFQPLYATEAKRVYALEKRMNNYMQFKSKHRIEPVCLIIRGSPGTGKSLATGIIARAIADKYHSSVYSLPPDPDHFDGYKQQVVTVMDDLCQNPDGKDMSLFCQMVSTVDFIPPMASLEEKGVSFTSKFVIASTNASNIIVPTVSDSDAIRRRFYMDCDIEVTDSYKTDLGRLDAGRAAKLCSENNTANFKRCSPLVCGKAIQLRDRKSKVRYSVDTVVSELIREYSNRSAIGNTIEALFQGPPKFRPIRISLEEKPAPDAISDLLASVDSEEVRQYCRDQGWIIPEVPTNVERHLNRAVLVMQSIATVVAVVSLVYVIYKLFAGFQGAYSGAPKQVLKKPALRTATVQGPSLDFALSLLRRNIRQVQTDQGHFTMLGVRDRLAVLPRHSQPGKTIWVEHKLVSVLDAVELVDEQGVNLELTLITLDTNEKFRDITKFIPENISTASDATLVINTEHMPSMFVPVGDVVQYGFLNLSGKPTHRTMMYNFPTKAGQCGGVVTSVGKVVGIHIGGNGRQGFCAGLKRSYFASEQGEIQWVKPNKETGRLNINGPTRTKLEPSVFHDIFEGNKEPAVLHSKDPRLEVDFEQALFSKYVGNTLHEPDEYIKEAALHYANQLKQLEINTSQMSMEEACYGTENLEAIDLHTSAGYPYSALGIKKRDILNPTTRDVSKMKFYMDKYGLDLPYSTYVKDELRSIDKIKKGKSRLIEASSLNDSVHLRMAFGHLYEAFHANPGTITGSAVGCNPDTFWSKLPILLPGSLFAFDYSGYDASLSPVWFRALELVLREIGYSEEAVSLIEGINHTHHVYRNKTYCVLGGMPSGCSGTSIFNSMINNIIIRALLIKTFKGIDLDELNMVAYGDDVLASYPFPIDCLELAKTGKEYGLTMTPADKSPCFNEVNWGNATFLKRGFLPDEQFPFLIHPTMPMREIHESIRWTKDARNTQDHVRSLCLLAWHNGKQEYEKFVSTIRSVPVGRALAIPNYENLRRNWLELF
# Method in brief: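 Values reported as Ki (µM), each the mean of three independent experiments with SEM (n=3).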
# Enterovirus A71 = assay: Antiviral activity against Enterovirus A71 infected in human RD cells receiving pEV71-Luc subgenomic replicon stocks from HEK-293T cells; format: functional, organism-based; settings: Enterovirus A; method in brief: as §1
# [2] = Intrinsic clearance in human liver microsomes at 1 mg/ml in presence of NADPH regenerating system by HPLC analysis; format: ADME, microsome; settings: read-out: CLH
# Method in brief: (§2)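 Human and mouse liver microsomes at 1.0 mg/mL. Compound disappearance was tracked over time to give half-life and intrinsic clearance (Clint, µL/min/mg). Data are the mean of triplicates with SD (n = 3).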
# [3] = Half life in human plasma by HPLC analysis; format: ADME, cell-free
# Method in brief: (§3)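 Compound was incubated in human or mouse plasma and its remaining level followed over time to obtain t1/2. Each point is n = 3 with standard deviation bars.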
# [4] = Half life in mouse liver microsomes at 1 mg/ml in presence of NADPH regenerating system by HPLC analysis; format: ADME, microsome; method in brief: as §2
# [5] = Half life in ICR (CD-1) mouse at 20 mg/kg, po administered as single dose by LC-MS analysis; format: ADME, organism-based; settings: in vivo
# Method in brief: (§4)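 Male mice got a single 20 mg/kg dose, either IV or oral (PO), with separate groups for each route. Plasma concentration–time profiles were followed, and parameters were taken from mean ± SD curves (n = 3).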
# [6] = Tmax in ICR (CD-1) mouse at 20 mg/kg, iv administered as single dose by LC-MS analysis; format: ADME, organism-based; settings: in vivo; method in brief: as §4
# Mus musculus [7] = assay: AUC (0 to t) in ICR (CD-1) mouse at 20 mg/kg, iv administered as single dose by LC-MS analysis; format: ADME, organism-based; settings: in vivo; method in brief: as §4
# [8] = Half life in human liver microsomes at 1 mg/ml in presence of NADPH regenerating system by HPLC analysis; format: ADME, microsome; method in brief: as §2
# [9] = Tmax in ICR (CD-1) mouse at 20 mg/kg, po administered as single dose by LC-MS analysis; format: ADME, organism-based; settings: in vivo; method in brief: as §4
# [10] = Intrinsic clearance in mouse liver microsomes at 1 mg/ml in presence of NADPH regenerating system by HPLC analysis; format: ADME, microsome; settings: read-out: CLH; method in brief: as §2
# [11] = Half life in ICR (CD-1) mouse at 20 mg/kg, iv administered as single dose by LC-MS analysis; format: ADME, organism-based; settings: in vivo; method in brief: as §4
# Mus musculus [12] = assay: Cmax in ICR (CD-1) mouse at 20 mg/kg, iv administered as single dose by LC-MS analysis; format: ADME, organism-based; set-up: dose 20 mg/kg, route intravenous; settings: in vivo; method in brief: as §4
# [13] = Half life in ICR (CD-1) mouse plasma by HPLC analysis; format: ADME, cell-free; method in brief: as §3
# Mus musculus [14] = assay: AUC (0 to t) in ICR (CD-1) mouse at 20 mg/kg, po administered as single dose by LC-MS analysis; format: ADME, organism-based; settings: in vivo; method in brief: as §4
# Mus musculus [15] = assay: Cmax in ICR (CD-1) mouse at 20 mg/kg, po administered as single dose by LC-MS analysis; format: ADME, organism-based; set-up: dose 20 mg/kg, route oral; settings: in vivo; method in brief: as §4
# [16] = target: Genome polyprotein (Enterovirus A71) (UniProt A0A1D8D5K2); assay: Covalent binding affinity to EV71 3C protease expressed in Escherichia coli BL21(DE3) at 2 mg/ml incubated for 2 to 3 hrs and measured after trypsin digestion by LC-MS/MS analysis
# Chain of Genome polyprotein (Enterovirus A71) (A0A1D8D5K2 as listed by the source): as the sequence (A0A1D8D5K2 whole entry) above
Compound,CC50 at 24 h [1] [µM],Ki (Genome polyprotein) [µM],EC50 (Enterovirus A71) [µM],further results
Cc1cc(C(=O)N[C@@H](Cc2ccc(F)cc2)C(=O)N[C@@H](C[C@@H]2CCCNC2=O)[C@@H](C#N)OC(=O)NC2CC2)no1,> 100,6.21,12.8,–
CCCN1C(=N)[C@@H]([C@H](C[C@@H]2CCCNC2=O)NC(=O)[C@H](Cc2ccc(F)cc2)NC(=O)c2cc(C)on2)OC1=O,> 100,0.083,0.21,microsomal CLint [2]: 17 µL/min/mg; half-life [3]: > 120 min; half-life [4]: 35 min; half-life [5]: 60 min; Tmax [6]: 5 min; AUCt (Mus musculus [7]): 2340 ng·h/mL; half-life [8]: 40 min; Tmax [9]: 15 min; microsomal CLint [10]: 20 µL/min/mg; half-life [11]: 51 min; Cmax (Mus musculus [12]): 8200 ng/mL; half-life [13]: > 120 min; AUCt (Mus musculus [14]): 7.9 mg·min/mL; Cmax (Mus musculus [15]): 150 ng/mL; Activity [16]: inactive
CC(=O)O[C@@H](C#N)[C@H](C[C@@H]1CCCNC1=O)NC(=O)[C@H](Cc1ccc(F)cc1)NC(=O)c1cc(C)on1,> 100,0.064,0.067,half-life [3]: 50 min; half-life [8]: 64 min; half-life [13]: 42 min
Cc1cc(C(=O)N[C@@H](Cc2ccc(F)cc2)C(=O)N[C@@H](C[C@@H]2CCCNC2=O)[C@@H]2OC(=O)N(C(C)C)C2=N)no1,> 100,0.061,0.51,–
CCN1C(=N)[C@@H]([C@H](C[C@@H]2CCCNC2=O)NC(=O)[C@H](Cc2ccc(F)cc2)NC(=O)c2cc(C)on2)OC1=O,> 100,0.22,4.37,–
Cc1cc(C(=O)N[C@@H](Cc2ccc(F)cc2)C(=O)N[C@@H](C[C@@H]2CCCNC2=O)[C@H]2OC(=O)N(C3CC3)C2=N)no1,> 100,1.71,8.81,–
CCCCN1C(=N)[C@@H]([C@H](C[C@@H]2CCCNC2=O)NC(=O)[C@H](Cc2ccc(F)cc2)NC(=O)c2cc(C)on2)OC1=O,> 100,2.54,12.7,–
CCN1C(=N)[C@H]([C@H](C[C@@H]2CCCNC2=O)NC(=O)[C@H](Cc2ccc(F)cc2)NC(=O)c2cc(C)on2)OC1=O,> 100,3.53,17.2,–
Cc1cc(C(=O)N[C@@H](Cc2ccc(F)cc2)C(=O)N[C@@H](C[C@@H]2CCCNC2=O)[C@H]2OC(=O)N(C)C2=N)no1,> 100,0.28,3.97,–
Cc1cc(C(=O)N[C@@H](Cc2ccc(F)cc2)C(=O)N[C@@H](C[C@@H]2CCCNC2=O)[C@H](C#N)OC(=O)N(C)C)no1,> 100,–,70.4,–
Cc1cc(C(=O)N[C@@H](Cc2ccc(F)cc2)C(=O)N[C@@H](C[C@@H]2CCCNC2=O)[C@H](C#N)OC(=O)Nc2ccccc2)no1,> 100,–,13.2,–
CCCCNC(=O)O[C@H](C#N)[C@H](C[C@@H]1CCCNC1=O)NC(=O)[C@H](Cc1ccc(F)cc1)NC(=O)c1cc(C)on1,> 100,4.78,8.46,–
Cc1cc(C(=O)N[C@@H](Cc2ccc(F)cc2)C(=O)N[C@@H](C[C@@H]2CCCNC2=O)[C@H]2OC(=O)N(C(C)C)C2=N)no1,> 100,0.033,0.1,microsomal CLint [2]: 9 µL/min/mg; half-life [3]: > 120 min; half-life [4]: 74 min; half-life [8]: 76 min; microsomal CLint [10]: 9 µL/min/mg; half-life [13]: > 120 min
Cc1cc(C(=O)N[C@@H](Cc2ccc(F)cc2)C(=O)N[C@@H](C[C@@H]2CCCNC2=O)[C@H](C#N)OC(=O)NC2CC2)no1,> 100,1.28,5.11,–
CCOC(=O)/C=C/[C@H](C[C@@H]1CCNC1=O)NC(=O)[C@@H](CC(=O)[C@@H](NC(=O)c1cc(C)on1)C(C)C)Cc1ccc(F)cc1,–,–,–,Activity [16]: Active
